Data taken from ChEMBL document CHEMBL1153726, “Synthesis and anticancer activity of sclerophytin-inspired hydroisobenzofurans” (Bioorg Med Chem Lett, 2009).

What was measured:
Format in all cases: functional
SN12C [1] = assay: Growth inhibition of human SN12C cells at 1 nM after 96 hrs by MTT assay; design: scale not given: the % may be the effect or the level left
SK-MEL-28 = assay: Growth inhibition of human SK-MEL-28 cells at 1 nM after 96 hrs by MTT assay; design: scale not given: the % may be the effect or the level left
SK-MEL-2 [2] = assay: Growth inhibition of human SK-MEL-2 cells at 1 nM after 96 hrs by MTT assay; design: scale not given: the % may be the effect or the level left
NCI-H23 = assay: Growth inhibition of human NCI-H23 cells at 1 nM after 96 hrs by MTT assay; design: scale not given: the % may be the effect or the level left
EKVX = assay: Growth inhibition of human EKVX cells at 1 nM after 96 hrs by MTT assay; design: scale not given: the % may be the effect or the level left
[3] = Growth inhibition of human Hs 578T cells at 10 uM after 96 hrs by MTT assay; design: scale not given: the % may be the effect or the level left
MDA-MB-231 = assay: Growth inhibition of human MDA-MB-231 cells at 10 uM after 96 hrs by MTT assay; design: scale not given: the % may be the effect or the level left
DU-145 [4] = assay: Growth inhibition of human DU145 cells at 10 uM after 96 hrs by MTT assay; design: scale not given: the % may be the effect or the level left
SK-OV-3 [5] = assay: Growth inhibition of human SKOV3 cells at 10 uM after 96 hrs by MTT assay; design: scale not given: the % may be the effect or the level left
HCT-116 = assay: Growth inhibition of human HCT116 cells at 10 uM after 96 hrs by MTT assay; design: scale not given: the % may be the effect or the level left
COLO 205 = assay: Growth inhibition of human COLO205 cells at 10 uM after 96 hrs by MTT assay; design: scale not given: the % may be the effect or the level left
[6] = Growth inhibition of human RPMI8266 cells at 10 uM after 96 hrs by MTT assay; design: scale not given: the % may be the effect or the level left
NCI-H226 = assay: Growth inhibition of human NCI-H226 cells at 10 nM after 96 hrs by MTT assay; design: scale not given: the % may be the effect or the level left
TK-10 = assay: Growth inhibition of human TK10 cells at 1 nM after 96 hrs by MTT assay; design: scale not given: the % may be the effect or the level left
SNB-19 = assay: Growth inhibition of human SNB19 cells after 96 hrs by MTT assay; conditions: SNB-19, 96 h
Outline: (§1)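 Tested in the NCI 60-cell-line panel in five-dose format; GI50 and LC50 values reported for each cell line.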

OVCAR-3 [7] = assay: Growth inhibition of human OVCAR-3 cells after 96 hrs by MTT assay; conditions: OVCAR-3, 96 h; outline: as §1
[8] = Growth inhibition of human RPMI8266 cells at 10 nM after 96 hrs by MTT assay; design: scale not given: the % may be the effect or the level left
K562 [9] = assay: Growth inhibition of human K562 cells at 10 nM after 96 hrs by MTT assay; design: scale not given: the % may be the effect or the level left
HOP-62 [10] = assay: Growth inhibition of human HOP62 cells after 96 hrs by MTT assay; conditions: HOP-62, 96 h
Outline: (§2)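 Run in the NCI 60 human tumour cell line panel as a five-dose assay. GI50 and LC50 were reported for each cell line.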

MOLT-4 = assay: Growth inhibition of human MOLT4 cells after 96 hrs by MTT assay; conditions: MOLT-4, 96 h; outline: as §2
[11] = Growth inhibition of human Hs 578T cells at 1 uM after 96 hrs by MTT assay; design: scale not given: the % may be the effect or the level left
SN12C [12] = assay: Growth inhibition of human SN12C cells at 1 uM after 96 hrs by MTT assay; design: scale not given: the % may be the effect or the level left
A498 = assay: Growth inhibition of human A498 cells at 1 uM after 96 hrs by MTT assay; design: scale not given: the % may be the effect or the level left
T47D = assay: Growth inhibition of human T47D cells at 100 nM after 96 hrs by MTT assay; design: scale not given: the % may be the effect or the level left
DU-145 [13] = assay: Growth inhibition of human DU145 cells at 100 nM after 96 hrs by MTT assay; design: scale not given: the % may be the effect or the level left
ACHN [14] = assay: Growth inhibition of human ACHN cells at 100 nM after 96 hrs by MTT assay; design: scale not given: the % may be the effect or the level left
SK-OV-3 [15] = assay: Growth inhibition of human SKOV3 cells at 100 nM after 96 hrs by MTT assay; design: scale not given: the % may be the effect or the level left
OVCAR-8 [16] = assay: Growth inhibition of human OVCAR8 cells at 100 nM after 96 hrs by MTT assay; design: scale not given: the % may be the effect or the level left
MDA-MB-435 = assay: Growth inhibition of human MDA-MB-435 cells at 100 nM after 96 hrs by MTT assay; design: scale not given: the % may be the effect or the level left
NCI-H322M = assay: Growth inhibition of human NCI-H322M cells at 100 nM after 96 hrs by MTT assay; design: scale not given: the % may be the effect or the level left
HOP-62 [17] = assay: Growth inhibition of human HOP62 cells at 100 nM after 96 hrs by MTT assay; design: scale not given: the % may be the effect or the level left
A549 [18] = assay: Growth inhibition of human A549 cells at 100 nM after 96 hrs by MTT assay; design: scale not given: the % may be the effect or the level left
ACHN [19] = assay: Growth inhibition of human ACHN cells at 10 nM after 96 hrs by MTT assay; design: scale not given: the % may be the effect or the level left
SK-OV-3 [20] = assay: Growth inhibition of human SKOV3 cells at 10 nM after 96 hrs by MTT assay; design: scale not given: the % may be the effect or the level left
OVCAR-8 [21] = assay: Growth inhibition of human OVCAR8 cells at 10 nM after 96 hrs by MTT assay; design: scale not given: the % may be the effect or the level left
OVCAR-3 [22] = assay: Growth inhibition of human OVCAR-3 cells at 10 nM after 96 hrs by MTT assay; design: scale not given: the % may be the effect or the level left
UACC-62 = assay: Growth inhibition of human UACC62 cells at 1 uM after 96 hrs by MTT assay; design: scale not given: the % may be the effect or the level left
SK-MEL-2 [23] = assay: Growth inhibition of human SK-MEL-2 cells at 1 uM after 96 hrs by MTT assay; design: scale not given: the % may be the effect or the level left
K562 [24] = assay: Growth inhibition of human K562 cells at 1 uM after 96 hrs by MTT assay; design: scale not given: the % may be the effect or the level left
SF-295 = assay: Growth inhibition of human SF295 cells at 1 uM after 96 hrs by MTT assay; design: scale not given: the % may be the effect or the level left
SF-268 = assay: Growth inhibition of human SF268 cells at 1 uM after 96 hrs by MTT assay; design: scale not given: the % may be the effect or the level left
HCC 2998 = assay: Growth inhibition of human HCC2998 cells at 1 uM after 96 hrs by MTT assay; design: scale not given: the % may be the effect or the level left
HOP-62 [25] = assay: Growth inhibition of human HOP62 cells at 1 uM after 96 hrs by MTT assay; design: scale not given: the % may be the effect or the level left
A549 [26] = assay: Growth inhibition of human A549 cells at 1 uM after 96 hrs by MTT assay; design: scale not given: the % may be the effect or the level left
[27] = read-out: LC50 (the source's name)
[28] = read-out: Log10GI50 (converted)
[29] = read-out: Log10LC50 (converted)

C=C(C)[C@H]1CC=C(C)C2=CO[C@@H](c3ccccc3F)[C@@H]21
Activity (SN12C [1]): 85% | Activity (SK-MEL-28): 98% | Activity (SK-MEL-2 [2]): 88% | Activity (NCI-H23): 98% | Activity (EKVX): 98% | Activity [3]: 95.86% | Activity (MDA-MB-231): 101.47% | Activity (DU-145 [4]): 105.62% | Activity (SK-OV-3 [5]): 93.49% | Activity (HCT-116): 71.81% | Activity (COLO 205): 101.29% | Activity [6]: 18.49% | Activity (NCI-H226): 89% | Activity (TK-10): 84% | GI50 (SNB-19; read-out: GI50): 10.7 µM | CC50 (SNB-19; [27]): 47.4 µM | GI50 (SNB-19; [28]): 10.7 µM | CC50 (SNB-19; [29]): 47.9 µM | TGI (SNB-19; read-out: Log10TGI (converted)): 22.4 µM | TGI (SNB-19; read-out: TGI): 22.5 µM | GI50 (OVCAR-3 [7]; read-out: GI50): 3.24 µM | CC50 (OVCAR-3 [7]; [27]): 36.5 µM | GI50 (OVCAR-3 [7]; [28]): 3.24 µM | CC50 (OVCAR-3 [7]; [29]): 36.3 µM | TGI (OVCAR-3 [7]; read-out: Log10TGI (converted)): 12.9 µM | TGI (OVCAR-3 [7]; read-out: TGI): 12.8 µM | Activity [8]: 56% | Activity (K562 [9]): 95% | GI50 (HOP-62 [10]; read-out: GI50): 10.1 µM | CC50 (HOP-62 [10]; [27]): 46.8 µM | GI50 (HOP-62 [10]; [28]): 10.2 µM | CC50 (HOP-62 [10]; [29]): 46.8 µM | TGI (HOP-62 [10]; read-out: Log10TGI (converted)): 21.9 µM | TGI (HOP-62 [10]; read-out: TGI): 21.8 µM | GI50 (MOLT-4; read-out: GI50): 2.12 µM | CC50 (MOLT-4; [27]): 56.2 µM | GI50 (MOLT-4; [28]): 2.14 µM | CC50 (MOLT-4; [29]): 56.2 µM | TGI (MOLT-4; read-out: Log10TGI (converted)): 7.08 µM | TGI (MOLT-4; read-out: TGI): 7.03 µM | Activity [11]: 28% | Activity (SN12C [12]): 44% | Activity (A498): -16% | Activity (T47D): 76% | Activity (DU-145 [13]): 87% | Activity (ACHN [14]): 97% | Activity (SK-OV-3 [15]): 98% | Activity (OVCAR-8 [16]): 93% | Activity (MDA-MB-435): 84% | Activity (NCI-H322M): 79% | Activity (HOP-62 [17]): 98% | Activity (A549 [18]): 95% | Activity (ACHN [19]): 96% | Activity (SK-OV-3 [20]): 100% | Activity (OVCAR-8 [21]): 97% | Activity (OVCAR-3 [22]): 88% | Activity (UACC-62): 29% | Activity (SK-MEL-2 [23]): 31% | Activity (K562 [24]): 10% | Activity (SF-295): 30% | Activity (SF-268): 43% | Activity (HCC 2998): 39% | Activity (HOP-62 [25]): 51% | Activity (A549 [26]): 38%
